The values below come from ChEMBL document CHEMBL1135814, “Aldisine alkaloids from the Philippine sponge Stylissa massa are potent inhibitors of mitogen-activated protein kinase kinase-1 (MEK-1)” (J Med Chem, 2002).

For assay [1], the system named is Caco-2. The assay is described as follows: Inhibition of human adenocarcinoma cell line Caco-2 proliferation. Format: functional, cell-based. The method in brief:
(§1)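 Cells grown in RPMI 1640 with 10% fetal bovine serum, L-glutamine and penicillin/streptomycin. Compounds from 100% DMSO stocks were diluted in complete medium and applied at varying concentrations. Growth inhibition was read by sulforhodamine B staining, reported as IC50.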

Assay [2] has as its system LoVo. The assay is described as follows: Inhibition of human adenocarcinoma cell line LoVo proliferation. The assay is classed as functional, cell-based. In outline: as §1
Assay [3] concerns the target Dual specificity mitogen-activated protein kinase kinase 1 (Homo sapiens, UniProt Q02750). Put plainly: Inhibition of MEK1 phosphorylation by activated human recombinant Raf.
Assay [4] concerns the target Serine/threonine-protein kinase RAF and Dual specificity mitogen-activated protein kinase kinase 1 (Raf/MEK) (Homo sapiens, UniProt P04049+Q02750). The assay is described as follows: Inhibition of kinase activity of Raf/MEK/ERK kinase cascade in ELISA. The assay is classed as protein assay.

Some results are limits rather than exact numbers.

Sequence of Dual specificity mitogen-activated protein kinase kinase 1 (Q02750 whole entry): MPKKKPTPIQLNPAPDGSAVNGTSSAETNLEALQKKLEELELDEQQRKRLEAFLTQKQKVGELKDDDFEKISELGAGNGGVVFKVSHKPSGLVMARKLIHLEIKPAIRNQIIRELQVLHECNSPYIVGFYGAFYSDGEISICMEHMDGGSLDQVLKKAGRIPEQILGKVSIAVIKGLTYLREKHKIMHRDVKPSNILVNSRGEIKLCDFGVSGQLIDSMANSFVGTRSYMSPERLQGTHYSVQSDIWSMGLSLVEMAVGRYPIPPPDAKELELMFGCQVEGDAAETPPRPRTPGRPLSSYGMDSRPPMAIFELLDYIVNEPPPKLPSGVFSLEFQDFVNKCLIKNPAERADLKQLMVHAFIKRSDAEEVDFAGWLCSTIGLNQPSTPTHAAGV

The IC50 is the point on the concentration scale where inhibition reaches its midpoint. In the case of `Nc1nc(C2CCNC(=O)c3[nH]c(Br)c(Br)c32)c[nH]1` (stereo not drawn), the IC50 in assay [1] was greater than 10000 nM; in assay [2] it was greater than 10000 nM; in assay [3], greater than 2500 nM; in assay [4], 1288 nM.
Consider `NC(=O)c1cc(Br)c(Br)[nH]1`, for which the IC50 was greater than 10000 nM in assay [1], greater than 10000 nM in assay [2], greater than 2500 nM in assay [3] and greater than 2500 nM in assay [4].
Regarding `NC1=N/C(=C2\CCNC(=O)c3[nH]c(Br)cc32)C(=O)N1`, the IC50 in assay [1] is greater than 3870 nM; in assay [2], 586 nM.
For `O=C1CCNC(=O)c2[nH]c(Br)cc21` the same measures were greater than 10000 nM and greater than 10000 nM.
For `CSCC[C@H](NC(=O)c1ccc(NC[C@@H](N)CS)cc1-c1ccccc1)C(=O)O` the same measures were greater than 10000 nM and 50 nM.
With `O=C1CCNC(=O)c2[nH]ccc21` [ALDISIN], the IC50 was greater than 10000 nM in assay [1], greater than 10000 nM in assay [2], greater than 2500 nM in assay [3] and greater than 2500 nM in assay [4].
Turning to `NC1=N/C(=C2/CCNC(=O)c3[nH]ccc32)C(=O)N1` [DEBROMOHYMENIALDISINE], the IC50 in assay [1] is greater than 10000 nM; in assay [2] it was greater than 10000 nM; in assay [3], greater than 2500 nM; in assay [4] it was 881 nM.
In the case of `NC1=NC(=O)/C(=C2\CCNC(=O)c3[nH]c(Br)cc32)N1` [HYMENIALDISINE], the figures for the IC50 in assay [1] and in assay [2] were greater than 7800 nM and 710 nM, respectively.
As to `Nc1ncc(/C=C/CNC(=O)c2cc(Br)c(Br)[nH]2)[nH]1` [OROIDIN], the IC50 in assay [1] is greater than 10000 nM; in assay [2], greater than 10000 nM; in assay [3] it was greater than 2500 nM; in assay [4], greater than 2500 nM.
